This is a sample that favours compounds with a hit; in the whole collection about 2.7% have one here.
SIAE inh – blocks human sialic acid acetylesterase. AID 1053197. SIAE FP-Rh probe binding, fluorescence polarization. 370,000 compounds, 0.69% hits. Q9HAT2. inhibition, % at 9.66 µM;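 active means inhibition above a cutoff: mean of compounds within the control limits plus 3 SD of those, cut at about 17% in these data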;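 further: 0% = plate median of compound wells and 100% = probe without SIAE protein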
HTRA1 inh – blocks human HTRA1 serine peptidase; recombinant HTRA1, FP-rhodamine activity-based probe, fluorescence polarization; inhibition, % at 5.96 µM; 340,000 compounds, 0.5% hits; in the data active means inhibition above about 36%;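 further: 0% = enzyme with DMSO and 100% = wells lacking enzyme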
ABHD4 inh – ABHD4 (mouse) inhibition, primary FP screen | 370,000 compounds, 0.54% hits | Q8VD66 | purified mABHD4, FP-Rh probe fluorescence polarization | AID 720543 | inhibition, % at 8.92 µM;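 active means inhibition exceeding the mean over every tested compound plus 3 SD, cut at about 30% in these data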;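 further: 0% = plate median of compound wells and 100% = S159A mutant with DMSO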
Target sequence (Q8VD66 whole entry, looked up): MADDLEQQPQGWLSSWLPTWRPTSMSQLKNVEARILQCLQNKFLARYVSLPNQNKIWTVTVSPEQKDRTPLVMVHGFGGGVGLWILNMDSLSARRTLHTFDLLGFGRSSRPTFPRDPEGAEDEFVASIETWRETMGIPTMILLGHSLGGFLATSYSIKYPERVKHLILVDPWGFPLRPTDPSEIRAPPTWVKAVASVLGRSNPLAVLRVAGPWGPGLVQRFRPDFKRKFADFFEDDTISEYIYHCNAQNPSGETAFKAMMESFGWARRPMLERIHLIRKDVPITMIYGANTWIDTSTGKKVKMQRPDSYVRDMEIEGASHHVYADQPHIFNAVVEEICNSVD
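Test system: mABHD4 protein; Read-out basis: % inhibition; Incubation: 45 min + 60 min at 25 °C; Repeats: single replicate; Technique: fluorescence polarization with parallel and perpendicular emission, 525/598 nm; Compound: 8.92 µM, single dose; Benchmarks: full inhibition S159A mutant plus DMSO, zero as sample-well median.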
PRMT1 FP inh – inhibitors of human PRMT1; inhibition, % at 2.79 µM; recombinant PRMT1, activity-based probe fluorescence polarization; AID 652257; 370,000 compounds, 1.3% hits; Q99873;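 active means inhibition above about 21% made by adding two undisclosed values, limit read from the data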
Target sequence (Q99873 whole entry, looked up): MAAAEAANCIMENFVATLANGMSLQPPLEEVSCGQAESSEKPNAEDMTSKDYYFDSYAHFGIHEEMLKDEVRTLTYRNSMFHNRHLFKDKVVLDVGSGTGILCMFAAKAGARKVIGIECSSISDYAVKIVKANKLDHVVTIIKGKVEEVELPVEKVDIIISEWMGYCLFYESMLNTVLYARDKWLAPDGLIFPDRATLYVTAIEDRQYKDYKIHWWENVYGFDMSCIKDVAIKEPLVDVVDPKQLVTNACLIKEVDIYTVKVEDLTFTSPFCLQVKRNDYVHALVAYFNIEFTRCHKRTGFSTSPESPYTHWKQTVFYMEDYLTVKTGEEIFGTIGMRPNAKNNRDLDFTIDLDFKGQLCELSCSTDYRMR
TCR CD3 inh – human TCR-CD3 binding inhibition; 360,000 compounds, 0.37% hits; TAMRA-labeled TCR probe fluorescence, biochemical; inhibition, % at 9.4 µM;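 further: recombinant mutant TCR 2C K166C tagged with TAMRA read by polarization; 0% = receptor in buffer alone and 100% = receptor with positive control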
HTRA1 conf – HTRA1 (human) inhibition, confirmation; recombinant HTRA1, FP-rhodamine activity-based probe, fluorescence polarization; AID 540248; inhibition, % at 5.96 µM; 1,600 compounds, 66% hits; shares compounds with HTRA1 inh;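 active means mean inhibition over three repeats above a set limit taken from the earlier primary screen, cut at about 37% in these data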;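 further: 0% = HTRA1 with DMSO and 100% = wells lacking HTRA1; inhibitors block probe binding so polarization drops and inhibition rises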
BSA TAMRA ctr – BSA probe counter-screen for TCR-CD3 inhibitors; TAMRA-labeled BSA probe fluorescence counterscreen; shares compounds with TCR CD3 inh; 1,200 compounds, 10% hits; inhibition, % at 9.4 µM; AID 652035; in the data active means inhibition above about 23%;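 further: 0% = buffer low control and 100% = reference high control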
TCR-CD3 inh conf – TCR-CD3 interaction inhibition, confirmation | AID 652036 | shares compounds with TCR CD3 inh | TAMRA-labeled TCR probe fluorescence binding assay | inhibition, % at 9.4 µM | 1,200 compounds, 48% hits
PRMT1 confirm – confirmation of human PRMT1 inhibitors; inhibition, % at 2.79 µM; shares compounds with PRMT1 FP inh; 3,300 compounds, 42% hits; recombinant His-PRMT1, activity-based probe fluorescence polarization;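 active means mean inhibition across replicates above the hit cutoff derived for the earlier primary screen, cut at about 22% in these data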
ABHD4 confirm – ABHD4 (mouse) inhibition, FP confirmation. shares compounds with ABHD4 inh. purified mABHD4, FP-Rh probe fluorescence polarization. inhibition, % at 8.92 µM. 1,800 compounds, 55% hits. AID 720658;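 active means mean inhibition across replicates above the hit cutoff set in the primary screen, cut at about 30% in these data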;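 further: 0% = wild-type ABHD4 with DMSO and 100% = catalytically dead S159A mutant with DMSO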
* = called active by the depositor; . = no result given. Unless noted, no stated cut-off is given here; in the data, active means inhibition above about 19%; inactive means the rest.

SMILES | SIAE inh | HTRA1 inh | ABHD4 inh | PRMT1 FP inh | TCR CD3 inh | HTRA1 conf | BSA TAMRA ctr | TCR-CD3 inh conf | others
CCOC(=O)c1c2c(n(Cc3ccccc3)c1C)C(=O)C(=O)c1ccccc1-2 | 13 | 46* | 39* | 0 | 10 | 43* | . | . | ABHD4 confirm=54*
CC1=NN(c2ccc(C)cc2)C(=O)/C1=C/c1ccc(-c2cc([N+](=O)[O-])ccc2O)o1 | 13 | 46* | 31* | 4 | -4 | 53* | . | . | ABHD4 confirm=53*
CCN1CCN(Cc2c(O)ccc3c2O/C(=C\c2ccccc2)C3=O)CC1 | -4 | 7 | 1 | 14 | 6 | . | . | .
NC(N)=NN=C1CCC(c2ccccc2)CC1 (centres undefined) | 2 | -3 | 2 | -4 | 7 | . | . | .
O=C(NC(=S)NNC(=O)c1ccccc1O)c1ccco1 | 10 | 39* | 24 | -1 | 25* | 67* | -9 | 19
O=C(OCc1cn(Cc2cccc(Cl)c2)nn1)N1CCOCC1 | -1 | . | 3 | 4 | . | . | . | .
Cc1cc(C(=O)NN=Cc2cccc(O)c2)n[nH]1 | -2 | . | -1 | -4 | . | . | . | .
Oc1ccc(Cl)c2cccnc12 | 4 | 64* | 9 | 2 | 30* | 76* | -3 | 1
CCN=C(Nc1ccc2c(c1)OCO2)SC1CC(=O)N(c2ccc(OC)cc2)C1=O (centres undefined) | -3 | 1 | 0 | -1 | 8 | . | . | .
NC(=O)c1ccc(NC(=O)COC(=O)c2c3c(nc4ccccc24)/C(=C\c2cccs2)CCC3)cc1 | -71 | -42 | -45 | -2 | 20* | . | -9 | -3
CC1CN(CC(O)COc2ccc(C#N)cc2)CCN1CC(O)COc1ccc(C#N)cc1 (centres undefined) | -4 | 0 | -2 | 0 | 2 | . | . | .
CC(Oc1cccc(Cl)c1)C(=O)Nc1cc(Cl)ccc1N1CCOCC1 (centres undefined) | -5 | -32 | -1 | -5 | -3 | . | . | .
CC1=CC(C)C(=O)N(C)C(C)=C1 (centres undefined) | -4 | 9 | -4 | -2 | 4 | . | . | .
CCN=c1scc(C)n1/N=C/c1ccc(O)c(O)c1O | 9 | 60* | 60* | 60* | 27* | 81* | -20 | 41* | ABHD4 confirm=49*
CC(C)OC(=O)c1ccc(NC(=O)c2ccccc2)cc1 | 0 | -21 | -10 | -1 | -10 | . | . | .
CC(=O)Nc1c(O)nc(SCc2ccccc2C#N)[nH]c1=O | 1 | 2 | 3 | 2 | -4 | . | . | .
CNc1ccc(Br)cc(C(=O)/C=C/c2cccc(OC)c2OC)c1=O | 12 | 39* | 39* | 30* | 10 | 32 | . | . | PRMT1 confirm=18;ABHD4 confirm=34*
Cn1cc(-c2coc3c(C(=O)NCc4cccc(Cl)c4)cccc23)cn1 | -5 | . | -29 | 4 | -1 | . | . | .
O=c1cc(-c2ccccc2)oc2cc(O)c(O)c(O)c12 | 17 | 80* | 52* | 20 | 38* | 85* | -13 | 24* | ABHD4 confirm=37*
CNc1ccc(Br)cc(C(=O)/C=C/c2cccc(Cl)c2Cl)c1=O | 14 | 65* | 42* | 25* | 7 | 33 | . | . | PRMT1 confirm=13;ABHD4 confirm=35*
COc1ccccc1NS(=O)(=O)c1cc(N)ccc1N1CCOCC1 | 6 | 37* | 3 | 12 | -4 | -13 | . | .
CC(C)c1cc2c(c(O)c1O)[C@@]13CCCC(C)(C)C1CC2OC3=O (some centres undefined) | 20* | 48* | 31* | 36* | -3 | 18 | . | . | ABHD4 confirm=26
Cc1cc(C)c(C)c(N=Nc2nc3ccccc3n2C)c1C | 9 | 37* | 40* | 2 | 5 | 43* | . | . | ABHD4 confirm=55*
CCn1c(CSc2nc3ccccc3[nH]2)nc2cc(C(=O)O)ccc21 | 14 | 26 | 19 | 2 | 34* | . | 57* | 42*
O=C(c1ccccc1)c1cccc(C(=O)c2ccccc2)c1 | . | -16 | . | . | . | . | . | .
SMILES | SIAE inh | HTRA1 inh | ABHD4 inh | PRMT1 FP inh | TCR CD3 inh | HTRA1 conf | BSA TAMRA ctr | TCR-CD3 inh conf | others
Oc1cc(O)cc(/C=C/c2ccc(O)c(O)c2)c1 | 2 | 38* | 32* | 15 | 14 | 36* | . | . | ABHD4 confirm=27
COc1ccc2c(c1)c(=O)oc1c(C)c(OCc3ccc(C(=O)O)cc3)ccc12 | . | -1 | . | . | . | . | . | .
CC1CCN(C2=C(NS(=O)(=O)c3ccc(Br)cc3)C(=O)c3ccccc3C2=O)CC1 | 8 | 36* | 41* | 2 | -2 | 86* | . | . | ABHD4 confirm=65*
C/C(=N\NC(=O)c1ccc(-c2ccccc2)cc1)C1C(=O)c2ccccc2C1=O | 9 | 36* | 22 | -3 | 29* | 58* | -7 | 38*
O=C(c1cc(O)c(O)c([N+](=O)[O-])c1)c1ccccc1F | 14 | 48* | 37* | 35* | -2 | 63* | . | . | PRMT1 confirm=12;ABHD4 confirm=32*
CC(C)=CCN1CCN(CCC2=C(C)CCCC2(C)C)CC1CCO (centres undefined) | 0 | -2 | 6 | -1 | -4 | . | . | .
COc1ccc(CCCC(=O)Nc2cc(C)ccc2OC)cc1 | 10 | -6 | -10 | 0 | -9 | . | . | .
O=C(CSc1ccccn1)Nc1ccc(NC(=O)CSc2ccccn2)cc1 | -4 | -1 | 5 | 1 | -6 | . | . | .
O=C(O)COc1ccccc1C(Nc1ccccn1)c1cc(Cl)c2cccnc2c1O (centres undefined) | 12 | 74* | 33* | 8 | 5 | 84* | . | . | ABHD4 confirm=24
O=C(Cc1cccs1)N=Nc1c(O)[nH]c2ccc(Br)cc12 | -18 | -4 | 2 | -4 | 11 | . | . | .
Cc1nc(NS(=O)(=O)c2ccccc2)sc1NC(=O)Nc1ccccc1 | 9 | 4 | 14 | -1 | -2 | . | . | .
O=C(CSc1nc2ccccc2n1CCc1ccccc1)c1ccc(O)c(O)c1 | 20* | 70* | 24 | 18 | 23* | 66* | -10 | 32*
O=C1OC(c2ccc3ccccc3c2O)(c2ccc3ccccc3c2O)c2ccccc21 | 12 | 36* | 44* | 20 | 1 | 44* | . | . | ABHD4 confirm=48*
COc1ccc(NC(=O)C2Cc3c(-c4cccc(C(N)=O)c4)ccnc3O2)cn1 (centres undefined) | 0 | . | 1 | -1 | 0 | . | . | .
O=S(=O)(O)c1cc(Cl)cc(N=Nc2ccc(O)cc2O)c1O | 7 | 40* | 70* | 86* | 65* | 38* | 65* | 54* | PRMT1 confirm=65*;ABHD4 confirm=-14
